High-throughput results from PubChem.
In the library only some 2.9% were active in any assay of this set; here they are far more common.
Ecoli rRNA inh: selective bacterial rRNA inhibition in E. coli; E. coli WT GFP vs humanized-ribosome RFP mutants, fluorescence, 24 h; stronger effect = lower value; DMSO median 0, no signal -100; GFP signal change (wild-type ribosome), % (test concentration not listed); 350,000 tested, 1.6% active;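 active = significant combined selectivity score with lowered wild-type GFP, culture density cut under 30%, mutant RFP and density less affected; inactive = any of these conditions unmet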
FGF22 binding: FGF22 (human) thermal shift binding; recombinant FGF22 thermal shift, SYPRO orange fluorescence; percent of sucrose octasulfate shift, DMSO zero; activity (Tm shift, normalised), % at 9.99 µM; 340,000 tested, 1.5% active; Q9HCT0;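 active = mean Tm shift, scaled 0 neutral to 100 positive control, at about 1.3% or above, every replicate too, limit read from the data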
Target sequence (Q9HCT0 whole entry, looked up): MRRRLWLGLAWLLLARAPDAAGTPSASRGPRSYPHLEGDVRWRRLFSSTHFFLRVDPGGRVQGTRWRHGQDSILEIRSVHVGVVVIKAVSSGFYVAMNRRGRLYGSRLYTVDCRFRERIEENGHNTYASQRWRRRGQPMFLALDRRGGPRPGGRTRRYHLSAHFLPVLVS
Cneo AK release: causes C. neoformans cell lysis; adenylate kinase release luminescence, 4 h; normalised: neutral wells 0, clomiphene wells 100; lysis activity, % at 15 µM; 360,000 tested, 0.2% active; AID 651654;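 active = mean lysis activity across replicates of at least 80%, whatever share of replicates individually reach that level; inactive = mean lysis activity below 80%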
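Material – log-phase Cryptococcus neoformans yeast cells · Input – 5 × 10^6 yeast cells/mL · Medium – fresh YPD growth medium · Doses – single compound concentration per well · Timing – static 4 h at 37 °C with compound, 1 h detection · Detection – adenylate kinase release luminescence · Read-out – signal increase indicating cell lysis · Control set – Clomiphene as positive lysis control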
PglD inh: PglD (C. jejuni) enzyme inhibition. inhibition, % at 12.5 µM. purified PglD enzyme, DTNB colorimetric CoA detection. 360,000 tested, 0.098% active. AID 602405; in the data active = inhibition above about 16%, passing the limit was not always enough
PGC1a acetyl inh: modulators of PGC1a acetylation; AID 651687; 350,000 tested, 0.17% active; U2OS PGC1a acetylation, AlphaScreen anti-acetyl-lysine; with virally co-expressed GCN5 acetyltransferase; inhibition, % at 15.6 µM;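 active = every replicate shows inhibition of at least 40%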;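 also: 0% = neutral control wells and 100% = positive control wells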
Vif inh: blocks HIV Vif function. inhibition, % at 7.49 µM. 340,000 tested, 0.35% active. HEK293T cells, Vif self-association by quenched fluorescence, imaging, 24 h; in the data active = inhibition above about 50%, passing the limit was not always enough
* hit, by the source's call; . = no result shown.

SMILES | Ecoli rRNA inh | FGF22 binding | Cneo AK release | PglD inh | PGC1a acetyl inh | Vif inh
CCOc1ccc(N2C(=O)/C(=C/c3cccs3)N(CC(=O)OC)C2=S)cc1 | . | . | -1.0 | -0.4 | 9.1 | 97.5*
Cc1ccc(C(=O)CNc2cccc([N+](=O)[O-])c2)cc1 | 14.1 | 43.1* | 0.6 | 4.9 | -6.2 | .
CC(C)C#Cc1cnc2c(c1)C(=O)N([C@H](C)CO)C[C@H](C)[C@@H](CN(C)C(=O)CCN1CCCCC1)O2 | 3.4 | 0.0 | 1.8 | -1.4 | -0.2 | .
CN(CC(=O)NC1CC(C)(C)NC(C)(C)C1)S(=O)(=O)c1cc(Cl)ccc1Cl | 3.5 | 43.2* | 0.4 | 3.7 | -1.8 | -3.4
COc1cc2cc(CCCOC(=O)c3ccc(F)cc3)oc(=O)c2cc1OC | -24.6* | -0.1 | 2.8 | -0.1 | . | -7.4
CNC[C@H]1Oc2ccc(NC(=O)Nc3ccc(OC)cc3)cc2CC(=O)N([C@@H](C)CO)C[C@@H]1C | 5.1 | -0.3 | 35.0 | 3.5 | -1.3 | .
CC1CCN(CCCn2c(SCC(=O)Nc3ccccc3Cl)nc3ccccc3c2=O)CC1 | -33.0* | 0.1 | . | . | . | -6.4
C[C@@H]1CN([C@@H](C)CO)C(=O)c2cccc(NC(=O)c3ccncc3)c2O[C@H]1CN(C)CC1CCCCC1 | -7.0 | -0.3 | 4.3 | -1.6 | . | .
CC(C)CNC(=O)C(=O)NC1CCCC1 | . | . | -1.5 | -0.5 | -3.0 | .
O=[N+]([O-])c1ccc(NC(=S)NCc2ccncc2)cc1 | -28.4* | 0.5 | . | . | . | -2.5
COc1ccc(NC(=O)N(C)C[C@@H]2Oc3ccc(NS(=O)(=O)c4cn(C)cn4)cc3CC(=O)N([C@H](C)CO)C[C@@H]2C)cc1 | 3.6 | -0.1 | -0.5 | 1.2 | -16.9 | .
CSc1cccc(NC(=S)N(CCCN2CCC(C)CC2)Cc2cccs2)c1 | -19.0* | 41.9 | 1.2 | 0.6 | -6.6 | 3.4
Cc1ccc(S(=O)(=O)N[C@@H](Cc2ccccc2)C(=O)N2CCC(C(=O)N[C@@H](CCC(N)=O)C(=O)O)CC2)cc1 | 8.9 | 0.2 | -0.9 | 0.5 | . | 59.0*
c1ccc(N=NC2=NN(c3ccccc3)CS2)cc1 | -29.5* | 0.0 | -2.8 | 1.7 | . | 1.3
CN(C)CCCNC(=O)C[C@@H]1C=C[C@H](NS(=O)(=O)c2ccc(F)cc2)[C@@H](CO)O1 | 5.2 | 0.3 | 1.8 | 35.8 | 10.1 | .
CC(=O)Nc1cccc(NC(=O)CS(=O)(=O)c2cn(CC(=O)N3CCOCC3)c3ccccc23)c1 | 11.6 | 42.9* | . | . | 3.7 | -7.0
Cn1nnnc1SCC(=O)Nc1ncc(Cl)cc1Cl | 1.7 | 0.1 | -5.5 | -1.3 | . | -8.9
C[C@@H]1CN([C@@H](C)CO)C(=O)c2c(c3ccccc3n2C)-c2ccccc2CO[C@H]1CN(C)S(=O)(=O)c1cn(C)cn1 | -2.7 | 0.4 | -0.1 | 1.3 | -2.8 | .
NS(=O)(=O)c1ccc(NC(=O)Cc2cccs2)cc1 | 4.1 | 0.1 | -0.5 | 5.6 | 10.6 | 12.3
C[C@@H]1CCCCO[C@@H](CN(C)C(=O)CCCN(C)C)[C@@H](C)CN([C@H](C)CO)C(=O)c2cc(NC(=O)Cc3ccccc3)ccc2O1 | 7.8 | 0.7 | 103.8* | -45.7 | 9.8 | .
O=C(NCc1ccncc1)[C@@H]1[C@@H](CO)[C@@H]2Cn3c(ccc(-c4cccnc4)c3=O)[C@@H]2N1C(=O)C1CC1 | 4.6 | 0.2 | -1.3 | 7.9 | 3.8 | .
CCOc1cccc2sc(N(CCCN(C)C)C(=O)c3ccc(S(=O)(=O)N4CCCCCC4)cc3)nc12 | -23.7* | . | 7.0 | -0.8 | . | -7.8
C[C@]12c3[nH]c4ccc(Cl)cc4c3CCN1C(=O)[C@@H](CC(=O)NCc1ccco1)C[C@@H]2C(=O)N1CCOCC1 | -23.4* | -0.4 | 1.5 | -0.4 | 2.4 | -12.4
C[C@@H]1CCCCO[C@@H](CN(C)S(C)(=O)=O)[C@@H](C)CN([C@@H](C)CO)C(=O)c2cc(NS(C)(=O)=O)ccc2O1 | -1.0 | 0.4 | 54.6 | 0.6 | 7.7 | .
CCCC(=O)C1=C(O)C(C(=O)OC)C(C)(C)CC1=Nc1ccc(OC)cc1 (configuration not stated) | -10.1 | 42.2 | . | . | 46.2* | -21.9
SMILES | Ecoli rRNA inh | FGF22 binding | Cneo AK release | PglD inh | PGC1a acetyl inh | Vif inh
COc1cccc(CNC(=O)[C@H]2[C@H](CO)[C@H]3Cn4c(ccc(-c5ccncc5)c4=O)[C@@H]2N3C(C)=O)c1 | 5.5 | -0.2 | -5.1 | -0.3 | . | .
O=C(C[C@H]1CC[C@@H](NC(=O)C2CCOCC2)[C@H](CO)O1)Nc1nccs1 | 0.0 | 0.0 | 52.9 | -1.3 | 15.3 | .
Cc1ccc(C)c(NC(=O)C(=O)NCCc2c[nH]c3ccccc23)c1 | -20.8* | 0.0 | 4.9 | 1.5 | 9.0 | -0.3
CCc1nc(C)cc2c1sc1ccccc12 | -6.7 | 0.3 | -2.5 | 4.7 | 1.4 | 15.2
COc1ccc(C(=O)Nc2cc(C)on2)cc1OC | 1.0 | 0.4 | 0.4 | -4.8 | -3.3 | -3.9
O=S1(=O)CCC(N=Cc2cc(Br)ccc2O)C1 (configuration not stated) | . | . | 84.6* | 0.0 | -7.0 | .
COc1ccc(NC(=O)CSc2nccn2C)cc1S(N)(=O)=O | 2.0 | 2.4* | . | . | . | -9.5
CSc1ccccc1C(=O)C1CCCN(C(=O)c2csnn2)C1 (configuration not stated) | 6.4 | 43.2* | -1.3 | 0.3 | -10.5 | -5.8
C[C@@H]1CCCCO[C@@H](CN(C)C)[C@@H](C)CN([C@H](C)CO)C(=O)c2cc(NS(C)(=O)=O)ccc2O1 | 3.7 | -0.2 | 1.2 | 1.9 | 7.5 | .
COc1ccccc1-c1ccc([C@@H]2C[C@H]3[C@H](CON3C)CN2C(=O)c2ccco2)cc1 | -1.0 | -0.1 | -0.9 | -6.0 | -0.5 | .
COc1cccc(C(=O)Nc2ccccc2)c1 | . | . | . | . | . | -2.0
COCC(=O)Nc1ccc2c(c1)[C@H]1C[C@H](CC(=O)NCc3ccncc3)O[C@H](CO)[C@H]1O2 | -0.2 | -0.2 | -3.3 | 0.9 | -7.0 | .
O=C(O)CCCC(=O)Nc1cccc([N+](=O)[O-])c1 | 15.6 | 43.1* | . | . | . | 9.6
Cc1noc(C)c1S(=O)(=O)N(C)C[C@@H]1Oc2ccc(NC(=O)Cc3ccccc3)cc2CC(=O)N([C@@H](C)CO)C[C@@H]1C | -0.5 | -0.1 | -4.0 | 2.1 | -3.3 | .
CC(Oc1ccccc1)c1ccnc2nc(N3CCOCC3)nn12 (configuration not stated) | -8.9 | 43.4* | 0.5 | 4.8 | 6.3 | 6.4
Cc1cccc(NC(=S)NNC(=O)c2cccc([N+](=O)[O-])c2)c1 | -11.2 | -0.2 | -4.6 | 10.8 | -4.1 | -4.4
C=CCNC(=S)Nc1ccc(N2CCOCC2)c(S(=O)(=O)Nc2ccccc2Cl)c1 | -33.8* | 0.1 | -2.5 | 0.8 | -12.5 | 0.2
